Measurements from ChEMBL document CHEMBL4028913, “Discovery of Novel Potent VEGFR-2 Inhibitors Exerting Significant Antiproliferative Activity against Cancer Cell Lines” (J Med Chem, 2018).
Active and inactive are the calls of the source. No cut-off for these calls is given here.

Columns and labels:
[1] = Potency index, ratio of sorafenib GI50 to test compound GI50 for human renal cancer cells; format: functional, Renal cancer cell
Procedure, shortened: (§1)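 GI50 is the concentration giving 50% reduction in net protein increase relative to control. Potency index is the reference-drug GI50 divided by the test-compound GI50.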

[2] = tested on: A-431; assay: Growth inhibition of human A431 cells at 10 uM after 72 hrs by CellTiter-Glo assay relative to control; format: functional; conditions: A-431, 72 h, read-out: GI
Procedure, shortened: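 A431 cells seeded at 2000–4000 cells/well and treated with 10 μM final compound, 0.1% DMSO, for 72 h at 37 °C, 5% CO2. Viability read by CellTiter-Glo. Inhibition ratio = 1 − Vsample/Vvehicle control; triplicate.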

[3] = tested on: CCRF-CEM; assay: Cytotoxicity against human CCRF-CEM cells after 48 hrs by SRB assay; format: functional
Procedure, shortened: (§2)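 NCI-60 panel; cells grown in RPMI 1640 with 5% FBS and 2 mM L-glutamine, plated at 5000–40 000 cells/well by doubling time, preincubated 24 h (37 °C, 5% CO2). Drug added at five concentrations, 1-log steps from 10−4 to 10−8 M, for 48 h. Fixed with TCA, stained with 0.4% SRB, absorbance read at 515 nm. Percent growth computed against time-zero and untreated controls; GI50, TGI and LC50 derived.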

[4] = tested on: RPMI-8226; assay: Cytotoxicity against human RPMI8226 cells after 48 hrs by SRB assay; format: functional; conditions: RPMI-8226, 48 h; procedure, shortened: as §2
[5] = tested on: NCI-H226; assay: Cytotoxicity against human NCI-H226 cells after 48 hrs by SRB assay; format: functional; conditions: NCI-H226, 48 h; procedure, shortened: as §2
[6] = tested on: NCI-H522; assay: Cytotoxicity against human NCI-H522 cells after 48 hrs by SRB assay; format: functional; conditions: NCI-H522, 48 h; procedure, shortened: as §2
[7] = tested on: HCT-116; assay: Cytotoxicity against human HCT116 cells after 48 hrs by SRB assay; format: functional; conditions: HCT-116, 48 h; procedure, shortened: as §2
[8] = tested on: SF-295; assay: Cytotoxicity against human SF295 cells after 48 hrs by SRB assay; format: functional; conditions: SF-295, 48 h; procedure, shortened: as §2
[9] = tested on: LOX IMVI; assay: Cytotoxicity against human LOXIMVI cells after 48 hrs by SRB assay; format: functional; procedure, shortened: as §2
[10] = tested on: Malme-3M; assay: Cytotoxicity against human MALME-3M cells after 48 hrs by SRB assay; format: functional; procedure, shortened: as §2
[11] = tested on: M14; assay: Cytotoxicity against human M14 cells after 48 hrs by SRB assay; format: functional; conditions: M14, 48 h; procedure, shortened: as §2
[12] = tested on: SK-MEL-5; assay: Cytotoxicity against human SK-MEL-5 cells after 48 hrs by SRB assay; format: functional; conditions: SK-MEL-5, 48 h; procedure, shortened: as §2
[13] = tested on: IGROV-1; assay: Cytotoxicity against human IGROV1 cells after 48 hrs by SRB assay; format: functional; conditions: IGROV-1, 48 h; procedure, shortened: as §2
[14] = tested on: OVCAR-8; assay: Cytotoxicity against human OVCAR8 cells after 48 hrs by SRB assay; format: functional; conditions: OVCAR-8, 48 h; procedure, shortened: as §2
[15] = tested on: TK-10; assay: Cytotoxicity against human TK10 cells after 48 hrs by SRB assay; format: functional; conditions: TK-10, 48 h
Procedure, shortened: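 NCI-60 panel, five doses at 1-log steps from 10−4 to 10−8 M. Cells grown in RPMI 1640 with 5% FBS and 2 mM L-glutamine, seeded at 5000–40 000 cells/well and preincubated 24 h. Tz plates were TCA-fixed at drug addition. Drug exposure 48 h at 37 °C, then TCA fixation, 0.4% SRB stain and absorbance at 515 nm. GI50 taken from percent growth relative to Tz and control.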

[16] = tested on: PC-3; assay: Cytotoxicity against human PC3 cells after 48 hrs by SRB assay; format: functional; conditions: PC-3, 48 h; procedure, shortened: as §2
[17] = tested on: MCF7; assay: Cytotoxicity against human MCF7 cells after 48 hrs by SRB assay; format: functional; conditions: MCF7, 48 h; procedure, shortened: as §2
[18] = Potency index, ratio of sorafenib GI50 to test compound GI50 for human non-small cell lung cancer cells; format: functional; procedure, shortened: as §1
[19] = Potency index, ratio of sorafenib GI50 to test compound GI50 for human ovarian cancer cells; format: functional, Ovarian cancer cell; procedure, shortened: as §1
[20] = Potency index, ratio of sorafenib GI50 to test compound GI50 for human breast cancer cells; format: functional, Breast cancer cell; procedure, shortened: as §1
[21] = Potency index, ratio of sunitinib GI50 to test compound GI50 for human ovarian cancer cells; format: functional, Ovarian cancer cell
[22] = Potency index, ratio of sunitinib GI50 to test compound GI50 for human breast cancer cells; format: functional, Breast cancer cell; procedure, shortened: as §1
[23] = Potency index, ratio of sorafenib GI50 to test compound GI50 for human colon cancer cells; format: functional, Colon cancer cell; procedure, shortened: as §1
[24] = tested on: Melanoma cell; assay: Potency index, ratio of sorafenib GI50 to test compound GI50 for human melanoma cells; format: functional; procedure, shortened: as §1
[25] = Potency index, ratio of sorafenib GI50 to test compound GI50 for human prostate cancer cells; format: functional, Prostate cancer cell; procedure, shortened: as §1
[26] = Potency index, ratio of sunitinib GI50 to test compound GI50 for human colon cancer cells; format: functional, Colon cancer cell; procedure, shortened: as §1
[27] = Potency index, ratio of sunitinib GI50 to test compound GI50 for human CNS cancer cells; format: functional, CNS cancer cell; procedure, shortened: as §1
[28] = tested on: NCI/ADR-RES; assay: Potency index, ratio of sorafenib GI50 to test compound GI50 for human NCI-ADR-RES cells; format: functional; procedure, shortened: as §1
[29] = biological target: Ephrin type-A receptor 3 (Homo sapiens) (UniProt P29320); assay: Inhibition of human EPHA3 at 0.5 uM relative to control
[30] = biological target: Ephrin type-A receptor 4 (Homo sapiens) (UniProt P54764); assay: Inhibition of human EPHA4 at 0.5 uM relative to control
Ephrin type-A receptor 4 (Homo sapiens), sequence (P54764 whole entry): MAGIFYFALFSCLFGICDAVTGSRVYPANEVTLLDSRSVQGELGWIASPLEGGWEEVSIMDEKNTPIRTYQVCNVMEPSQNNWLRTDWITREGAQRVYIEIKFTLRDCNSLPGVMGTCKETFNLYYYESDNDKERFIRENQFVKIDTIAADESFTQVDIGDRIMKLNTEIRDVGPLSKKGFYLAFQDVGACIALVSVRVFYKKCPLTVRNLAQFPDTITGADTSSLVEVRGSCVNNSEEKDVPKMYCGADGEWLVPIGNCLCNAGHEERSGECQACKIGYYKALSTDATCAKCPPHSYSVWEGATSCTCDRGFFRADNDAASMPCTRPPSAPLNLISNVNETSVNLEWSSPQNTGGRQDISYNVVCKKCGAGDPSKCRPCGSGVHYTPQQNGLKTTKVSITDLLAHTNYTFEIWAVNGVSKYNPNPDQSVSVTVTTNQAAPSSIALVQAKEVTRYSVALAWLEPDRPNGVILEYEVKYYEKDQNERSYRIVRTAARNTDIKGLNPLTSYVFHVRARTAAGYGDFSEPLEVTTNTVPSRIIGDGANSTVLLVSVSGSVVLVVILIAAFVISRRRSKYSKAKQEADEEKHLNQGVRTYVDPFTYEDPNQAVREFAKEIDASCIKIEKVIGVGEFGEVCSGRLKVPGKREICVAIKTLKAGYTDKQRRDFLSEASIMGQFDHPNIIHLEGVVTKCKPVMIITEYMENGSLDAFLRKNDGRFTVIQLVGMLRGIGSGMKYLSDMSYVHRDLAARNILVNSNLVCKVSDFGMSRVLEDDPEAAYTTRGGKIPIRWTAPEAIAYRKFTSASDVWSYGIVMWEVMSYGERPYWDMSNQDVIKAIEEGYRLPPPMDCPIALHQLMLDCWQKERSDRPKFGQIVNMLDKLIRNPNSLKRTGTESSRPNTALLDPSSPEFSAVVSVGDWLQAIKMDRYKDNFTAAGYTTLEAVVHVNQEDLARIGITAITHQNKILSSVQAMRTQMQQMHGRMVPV

[31] = biological target: Ephrin type-A receptor 8 (Homo sapiens) (UniProt P29322); assay: Inhibition of human EPHA8 at 0.5 uM relative to control
[32] = biological target: Receptor-type tyrosine-protein kinase FLT3 (Homo sapiens) (UniProt P36888); assay: Inhibition of human Flt3 at 0.5 uM relative to control
Receptor-type tyrosine-protein kinase FLT3 (Homo sapiens), sequence (P36888 whole entry): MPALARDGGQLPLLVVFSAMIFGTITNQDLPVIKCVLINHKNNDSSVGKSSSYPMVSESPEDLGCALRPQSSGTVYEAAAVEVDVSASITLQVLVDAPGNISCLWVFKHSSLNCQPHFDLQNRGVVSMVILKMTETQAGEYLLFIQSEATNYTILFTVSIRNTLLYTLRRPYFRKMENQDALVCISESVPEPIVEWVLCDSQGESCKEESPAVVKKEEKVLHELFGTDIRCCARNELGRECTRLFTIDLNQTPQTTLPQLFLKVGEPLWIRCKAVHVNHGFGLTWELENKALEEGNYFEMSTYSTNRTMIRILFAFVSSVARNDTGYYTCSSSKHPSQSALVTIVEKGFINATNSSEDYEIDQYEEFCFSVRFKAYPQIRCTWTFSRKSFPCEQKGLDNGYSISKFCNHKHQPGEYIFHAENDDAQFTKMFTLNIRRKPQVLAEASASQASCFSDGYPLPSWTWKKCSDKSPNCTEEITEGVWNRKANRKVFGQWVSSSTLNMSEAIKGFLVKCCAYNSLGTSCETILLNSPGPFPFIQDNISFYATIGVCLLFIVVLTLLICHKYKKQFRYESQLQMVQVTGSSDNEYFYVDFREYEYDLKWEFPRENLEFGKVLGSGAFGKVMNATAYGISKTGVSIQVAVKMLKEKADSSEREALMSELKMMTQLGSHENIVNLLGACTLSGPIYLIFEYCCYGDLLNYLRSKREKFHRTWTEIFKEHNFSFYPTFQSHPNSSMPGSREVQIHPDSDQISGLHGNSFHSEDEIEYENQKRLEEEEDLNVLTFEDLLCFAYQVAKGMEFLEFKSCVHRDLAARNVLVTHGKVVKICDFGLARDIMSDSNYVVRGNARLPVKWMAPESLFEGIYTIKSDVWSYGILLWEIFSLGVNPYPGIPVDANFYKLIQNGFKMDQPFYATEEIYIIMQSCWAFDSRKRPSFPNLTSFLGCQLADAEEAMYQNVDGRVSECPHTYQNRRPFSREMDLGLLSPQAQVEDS

[33] = biological target: Mitogen-activated protein kinase kinase kinase kinase 5 (Homo sapiens) (UniProt Q9Y4K4); assay: Inhibition of human KHS at 0.5 uM relative to control
Mitogen-activated protein kinase kinase kinase kinase 5 (Homo sapiens), sequence (Q9Y4K4 whole entry, looked up): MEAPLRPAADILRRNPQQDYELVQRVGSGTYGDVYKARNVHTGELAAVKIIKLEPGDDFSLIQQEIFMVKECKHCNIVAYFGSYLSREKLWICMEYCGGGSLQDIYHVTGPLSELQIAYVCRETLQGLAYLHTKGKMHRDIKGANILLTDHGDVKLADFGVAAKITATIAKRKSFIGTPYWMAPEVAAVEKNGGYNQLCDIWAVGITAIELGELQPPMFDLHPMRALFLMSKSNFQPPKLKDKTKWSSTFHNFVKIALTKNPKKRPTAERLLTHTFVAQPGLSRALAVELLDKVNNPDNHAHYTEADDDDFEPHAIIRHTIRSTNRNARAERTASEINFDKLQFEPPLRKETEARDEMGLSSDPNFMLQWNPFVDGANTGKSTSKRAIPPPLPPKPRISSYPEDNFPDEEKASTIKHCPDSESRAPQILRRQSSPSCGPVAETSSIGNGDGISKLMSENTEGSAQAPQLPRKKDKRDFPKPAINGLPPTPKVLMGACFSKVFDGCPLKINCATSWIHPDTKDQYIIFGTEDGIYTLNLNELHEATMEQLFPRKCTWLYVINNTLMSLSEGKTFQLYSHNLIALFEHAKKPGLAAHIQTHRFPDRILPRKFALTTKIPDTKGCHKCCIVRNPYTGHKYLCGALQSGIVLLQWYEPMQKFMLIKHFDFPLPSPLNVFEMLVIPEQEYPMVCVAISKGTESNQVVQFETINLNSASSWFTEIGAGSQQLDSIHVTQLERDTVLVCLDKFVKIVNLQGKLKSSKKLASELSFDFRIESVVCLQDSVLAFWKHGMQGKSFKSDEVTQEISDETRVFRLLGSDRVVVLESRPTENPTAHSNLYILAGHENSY

[34] = biological target: TRAF2 and NCK-interacting protein kinase (Homo sapiens) (UniProt Q9UKE5); assay: Inhibition of human TNIK at 0.5 uM relative to control
TRAF2 and NCK-interacting protein kinase (Homo sapiens), sequence (Q9UKE5 whole entry, looked up): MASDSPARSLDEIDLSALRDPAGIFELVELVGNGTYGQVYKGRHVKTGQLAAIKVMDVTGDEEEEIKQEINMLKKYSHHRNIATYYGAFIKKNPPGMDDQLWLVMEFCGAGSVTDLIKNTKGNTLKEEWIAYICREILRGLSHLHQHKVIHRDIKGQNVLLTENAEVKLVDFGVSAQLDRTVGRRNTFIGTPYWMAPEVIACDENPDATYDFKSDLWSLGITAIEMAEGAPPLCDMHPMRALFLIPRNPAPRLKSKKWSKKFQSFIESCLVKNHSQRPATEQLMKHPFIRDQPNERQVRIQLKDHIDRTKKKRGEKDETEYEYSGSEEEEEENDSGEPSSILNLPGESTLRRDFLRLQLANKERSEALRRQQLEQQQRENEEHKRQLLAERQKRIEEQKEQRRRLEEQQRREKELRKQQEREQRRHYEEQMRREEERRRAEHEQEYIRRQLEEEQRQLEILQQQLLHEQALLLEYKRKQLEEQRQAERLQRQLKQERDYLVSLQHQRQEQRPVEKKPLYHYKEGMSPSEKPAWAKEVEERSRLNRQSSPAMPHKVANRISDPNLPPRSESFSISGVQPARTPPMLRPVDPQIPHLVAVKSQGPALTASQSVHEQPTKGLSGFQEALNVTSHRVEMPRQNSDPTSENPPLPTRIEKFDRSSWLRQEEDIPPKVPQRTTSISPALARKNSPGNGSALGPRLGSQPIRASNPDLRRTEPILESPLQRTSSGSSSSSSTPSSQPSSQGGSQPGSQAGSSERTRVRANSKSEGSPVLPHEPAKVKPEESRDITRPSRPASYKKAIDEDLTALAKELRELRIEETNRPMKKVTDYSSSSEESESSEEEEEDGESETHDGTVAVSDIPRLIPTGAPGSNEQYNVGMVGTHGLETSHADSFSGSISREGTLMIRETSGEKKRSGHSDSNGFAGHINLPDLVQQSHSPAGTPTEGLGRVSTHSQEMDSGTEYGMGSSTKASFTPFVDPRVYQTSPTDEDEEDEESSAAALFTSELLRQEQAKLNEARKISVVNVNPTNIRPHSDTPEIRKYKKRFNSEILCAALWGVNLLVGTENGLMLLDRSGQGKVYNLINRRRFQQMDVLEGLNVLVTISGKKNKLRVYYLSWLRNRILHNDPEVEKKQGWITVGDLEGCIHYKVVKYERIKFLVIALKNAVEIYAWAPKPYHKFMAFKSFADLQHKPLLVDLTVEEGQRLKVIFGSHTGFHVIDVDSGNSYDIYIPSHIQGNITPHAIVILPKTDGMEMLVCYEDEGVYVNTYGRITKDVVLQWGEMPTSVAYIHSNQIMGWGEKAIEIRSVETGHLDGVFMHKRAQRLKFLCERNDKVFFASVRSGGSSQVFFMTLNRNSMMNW

[35] = read-out: LC50 (the source's name)

## COc1cc2ncnc(Oc3ccc(NC(=O)Nc4ccc(CN5CCOCC5)c(C(F)(F)F)c4)c4ccccc34)c2cc1OC
[1]
  RatioGI50: 9.5
[2]
  inhibition of growth at 10 µM: 57.7%
[3]
  GI50: 1.17 µM
  TGI: 40.7 µM
[3]; [35]
  CC50: > 100 µM
[4]
  GI50: 0.39 µM
  TGI: 2.95 µM
[4]; [35]
  CC50: > 100 µM
[5]
  GI50: 0.07 µM
  TGI: 13.8 µM
[5]; [35]
  CC50: > 100 µM
[6]
  GI50: 0.31 µM
  TGI: 3.8 µM
[6]; [35]
  CC50: > 100 µM
[7]
  GI50: 0.79 µM
  TGI: 2.57 µM
[7]; [35]
  CC50: 7.08 µM
[8]
  GI50: 1.23 µM
  TGI: 6.03 µM
[8]; [35]
  CC50: 30.9 µM
[9]
  GI50: 1.1 µM
  TGI: 2.82 µM
[9]; [35]
  CC50: 7.24 µM
[10]
  GI50: 0.3 µM
  TGI: 1.55 µM
[10]; [35]
  CC50: 5.75 µM
[11]
  GI50: 0.95 µM
  TGI: 4.57 µM
[11]; [35]
  CC50: 26.9 µM
[12]
  GI50: 0.45 µM
  TGI: 2.69 µM
[12]; [35]
  CC50: 17 µM
[13]
  GI50: 0.52 µM
  TGI: 3.63 µM
[13]; [35]
  CC50: > 100 µM
[14]
  GI50: 0.4 µM
  TGI: 9.55 µM
[14]; [35]
  CC50: > 100 µM
[15]
  GI50: 0.38 µM
  TGI: 5.89 µM
[15]; [35]
  CC50: 35.5 µM
[16]
  GI50: 1.78 µM
  TGI: 12.6 µM
[16]; [35]
  CC50: > 100 µM
[17]
  GI50: 0.33 µM
  TGI: 11 µM
[17]; [35]
  CC50: > 100 µM
[18]
  RatioGI50: 3.9 - 9.5
[19]
  RatioGI50: 3.9 - 9.5
[20]
  RatioGI50: 3.9 - 9.5
[21]
  RatioGI50: 5 - 7.7
[22]
  RatioGI50: 5 - 7.7
[23]
  RatioGI50: 1.6 - 2.9
[24]
  RatioGI50: 1.6 - 2.9
[25]
  RatioGI50: 1.6
[26]
  RatioGI50: 1.1 - 3.7
[27]
  RatioGI50: 1.1 - 3.7
[28]
  RatioGI50: 3.3
[29]
  inhibition: Active
[30]
  inhibition: Active
[31]
  inhibition: Active
[32]
  inhibition: Active
[33]
  inhibition: Active
[34]
  inhibition: Active
